In the array DNA melting data of Ke et al. (doi:10.1101/2024.01.08.574731):

What was measured:
[1] = folding enthalpy; higher = less favourable; fluorescence melt of hairpins on a sequencing array, two-state fit; details: sodium 0.088 M
Summary of the method: (§1)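 Cy3 signals were normalised both to pre-quench Cy3 and to control constructs. They came from library hairpins carrying annealed Cy3 and quencher oligos on a sequenced MiSeq flow cell, imaged in 50 mM Na-HEPES pH 8.0, 25 mM NaCl, in 2.5 °C steps up to 60 °C. Bootstrapped two-state fits gave melting temperature and folding enthalpy, and four replicates were combined by inverse variance. Fitted temperatures were then raised by 9.35 °C to match UV melts.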

[2] = melting temperature; fluorescence melt of hairpins on a sequencing array, two-state fit, raised by 9.35 °C to match UV melts; details: sodium 0.088 M
Summary of the method: as §1

Row | Sequence | folding enthalpy [1] | Tm [2]
1 | GATCCCTACCGGGATC ((((((....)))))) | -32.7 kcal/mol | 61.9 °C
2 | GAGACCCGAAAGGGCCTC (((.(((....))).))) | -28.8 kcal/mol | 58.5 °C
3 | GTTGGCGAAAGCCGGAAC ((((((....)))..))) | -7.97 kcal/mol | 27.8 °C
4 | GATGGCGAAAGCCGGATC ((((((....)))..))) | -10.2 kcal/mol | 37 °C
5 | GATCCCGAAAGGGAATC ((((((....))).))) | -14.5 kcal/mol | 49.6 °C
6 | GTGACCGGAAACGACCAC (((..((....))..))) | -21.2 kcal/mol | 30.4 °C
7 | GATCGGTCACCGATC ((((((...)))))) | -36.2 kcal/mol | 55.8 °C
8 | GCTGCCGAAAGGCAGAGC ((((((....)))..))) | -10 kcal/mol | 67.1 °C
9 | GGTTTCGGAAACGAAACC (((((((....))))))) | -46 kcal/mol | 66.5 °C
10 | GAATGTGGAAACATATTC ((((.((....)).)))) | -33.2 kcal/mol | 35.1 °C
11 | GATCGCAATCGCGATC ((((((....)))))) | -32.2 kcal/mol | 67.9 °C
12 | GATCATCAGTATGATC ((((((....)))))) | -29.4 kcal/mol | 45.8 °C
13 | GATCCCCGCGGGATC ((((((...)))))) | -34.5 kcal/mol | 65.9 °C
14 | GCGTTTCCGAAAGGACGC (((..(((....)))))) | -24.5 kcal/mol | 49.7 °C
15 | GGTTGCGAAAGCACACC ((((((....))).))) | -19.7 kcal/mol | 53.4 °C
16 | GCTCGCGAAAGCGTCAGC ((((((....)))..))) | -12.3 kcal/mol | 41.4 °C
17 | GCTGGGCGAAAGCACGGC ((.(.((....)).).)) | -21.2 kcal/mol | 69.1 °C
18 | GCCCGGCGAAAGCCGAGC ((.((((....)))).)) | -18.4 kcal/mol | 68.3 °C
19 | GGGTTAGCGAAAGCTCCC (((..(((....)))))) | -23.7 kcal/mol | 41.8 °C
20 | GATCGCCAGGGCGATC ((((((....)))))) | -31 kcal/mol | 68.3 °C
21 | GTTTCCGAAAGGAGTAAC ((((((....)))..))) | -12.6 kcal/mol | 28.8 °C
22 | GACGCGCGAAAGCGGTC (((.(((....)))))) | -14 kcal/mol | 55 °C
23 | GAGTACGAAAGTAGACTC ((((((....)))..))) | -16.8 kcal/mol | 35.8 °C

Row | Sequence | folding enthalpy [1] | Tm [2]
24 | GGGTGGGGAAACCTACCC ((((.((....)).)))) | -41.4 kcal/mol | 54.5 °C
25 | GGAGCGGGAAACTGCTCC (((((.(....).))))) | -45 kcal/mol | 60.9 °C
26 | GAATGAGGAAACTCGTTC (((.(((....))).))) | -32.3 kcal/mol | 43.9 °C
27 | GCCGACGGAAACGCCAGC ((.(.((....)).).)) | -13.3 kcal/mol | 33.8 °C
28 | GATCGGTGATCCGATC ((((((....)))))) | -41.2 kcal/mol | 56.8 °C
29 | GCGTGCGAAAGCAGACGC ((((((....)))..))) | -28.1 kcal/mol | 62.7 °C
30 | GGACGCGGAAACGCACCC ((..(((....)))..)) | -10.1 kcal/mol | 33.7 °C
31 | GAATCACGAAAGTGTTTC (((.(((....))).))) | -24.7 kcal/mol | 41.5 °C
32 | GGGGTGGGAAACCGTCCC (((..((....))..))) | -18.5 kcal/mol | 45.2 °C
33 | GGCCACGAAAGTGCAGCC ((((((....)))..))) | -19.9 kcal/mol | 49.9 °C
34 | GGGCCTCGAAAGAGTCCC (((.(((....))).))) | -40.7 kcal/mol | 54.2 °C
35 | GCTTCTGGAAACAGAAGC (((((((....))))))) | -49 kcal/mol | 64.9 °C
36 | GTGCGGGGAAACTCGCGC (.(((.(....).))).) | -24 kcal/mol | 53.5 °C
37 | GATCTTGAACAAGATC ((((((....)))))) | -34.8 kcal/mol | 49.2 °C
38 | GACGCCGGAAACGACGCC (.((.((....)).)).) | -21.7 kcal/mol | 39.7 °C
39 | GATCGGTGAACCGATC ((((((....)))))) | -43.4 kcal/mol | 61 °C
40 | GATCGCACACGCGATC ((((((....)))))) | -38 kcal/mol | 68.2 °C
41 | GCTGAACCGAAAGGTAGC (((..(((....)))))) | -21.9 kcal/mol | 42.1 °C
42 | GTGTCCGAAAGGAGGCAC ((((((....)))..))) | -20.6 kcal/mol | 39.5 °C
43 | GTGAAGGGAAACCTTTAC ((.((((....)))).)) | -25.3 kcal/mol | 39.6 °C
44 | GACTACGAAAGTAGCGTC ((((((....)))..))) | -12.7 kcal/mol | 43.8 °C
45 | GCTTCCGAAAGGATAAGC ((((((....)))..))) | -22.8 kcal/mol | 44.2 °C
46 | GCGATGTATCGC ((((....)))) | -28.2 kcal/mol | 56.7 °C

Row | Sequence | folding enthalpy [1] | Tm [2]
47 | GCTTTCGAAAGAAGAAGC ((((((....)))..))) | -22.2 kcal/mol | 32.1 °C
48 | GCGCAGCGAAAGCCACGC (((..((....))..))) | -9.86 kcal/mol | 42.4 °C
49 | GCCTACGAAAGTACTGGC ((((((....)))..))) | -24.4 kcal/mol | 40.2 °C
50 | CGGGCGGAAACGCGTCCG ((((((....)))..))) | -23.9 kcal/mol | 53 °C
51 | GCGATTTTTCGC ((((....)))) | -27.2 kcal/mol | 53.1 °C
52 | GCCCCGCGAAAGCAGCGC ((.(.((....)).).)) | -14.2 kcal/mol | 39.7 °C
53 | GGCGATCGAAAGATGGCC (((.(((....))).))) | -47.6 kcal/mol | 57.6 °C
54 | GAAGGAGGAAACCCCTTC (((((.(....).))))) | -31.3 kcal/mol | 36.9 °C
55 | GTCACCGAAAGGTAGAC ((((((....))).))) | -18.9 kcal/mol | 51 °C
56 | GGGGACGAAAGTCTTCCC ((((((....)))..))) | -17.8 kcal/mol | 39.3 °C
57 | GATCCCACTTGGGATC ((((((....)))))) | -42.5 kcal/mol | 61.1 °C
58 | GCAGTATCGAAAGATTGC (((..(((....)))))) | -20.5 kcal/mol | 34.9 °C
59 | GATCAGCGAACTGATC ((((((....)))))) | -34.4 kcal/mol | 49.3 °C
60 | GGATCCGAAAGGAGTTCC ((((((....)))..))) | -14.8 kcal/mol | 32.8 °C
61 | GTGGGGTCGAAAGACCAC (((..(((....)))))) | -19.2 kcal/mol | 63.1 °C
62 | GATCAAGCAGTTGATC ((((((....)))))) | -31.8 kcal/mol | 46.6 °C
63 | GCTACTCGAAAGAGAAGC (((.(((....))).))) | -28.6 kcal/mol | 50.4 °C
64 | GGACTCGAAAGAGGATCC ((((((....)))..))) | -17.9 kcal/mol | 37 °C
65 | GATCTAAGCGTAGATC ((((((....)))))) | -27 kcal/mol | 36.9 °C
66 | GCACCTCCGAAAGGATGC (((..(((....)))))) | -21.9 kcal/mol | 36.5 °C
67 | GCGTCGGCGAAAGCCCGC (((..(((....)))))) | -17 kcal/mol | 58.7 °C
68 | GCACCGCGAAAGCGGAGC ((.((((....)))).)) | -16.4 kcal/mol | 69 °C
69 | GCTCTCGGAAACGGGAGC ((((.((....)).)))) | -41.3 kcal/mol | 57.4 °C

Row | Sequence | folding enthalpy [1] | Tm [2]
70 | GTGAGGGGAAACCCTCAC (((((((....))))))) | -33.4 kcal/mol | 67.7 °C
71 | GGGCACGAAAGTGTCCC ((((((....))).))) | -16.5 kcal/mol | 65.1 °C
72 | CGCGGACGCCTCCGCG ((((((....)))))) | -32 kcal/mol | 68.8 °C
73 | GAAAGCGAAAGCTTTTTC ((((((....)))..))) | -14.2 kcal/mol | 49 °C
74 | GATCCGAGCACGGATC ((((((....)))))) | -38.2 kcal/mol | 58.5 °C
75 | GACTGCGGAAACGCAATC ((.((((....)))).)) | -15.4 kcal/mol | 38 °C
76 | GTTAGCGAAAGCTAAAC ((((((....))).))) | -13.7 kcal/mol | 46.5 °C
77 | GCAAATGCGAAAGCATGC (((..(((....)))))) | -15 kcal/mol | 51.4 °C
78 | GCAAACTCGAAAGAGTGC (((..(((....)))))) | -18 kcal/mol | 43.8 °C
79 | GGAGCTCGAAAGAGGTCC (((.(((....))).))) | -37.8 kcal/mol | 65.9 °C
80 | GCGCTACGAAAGTATCGC (((.(((....))).))) | -42.1 kcal/mol | 53.9 °C
81 | GCCCAGGCGAAAGCCGGC (((..(((....)))))) | -10.1 kcal/mol | 62 °C
82 | GGTCACGGAAACGTAACC (((.(((....))).))) | -31.5 kcal/mol | 42.1 °C
83 | GAGTGGGGAAACCCGCTC (((.(((....))).))) | -35.8 kcal/mol | 55.6 °C
84 | GACGAAGAAATTCGTC ((((((....)))))) | -34.1 kcal/mol | 53.8 °C
85 | GTGAGCTCGAAAGAGCAC (((..(((....)))))) | -9.96 kcal/mol | 65 °C
86 | GCTCGCGAAAGCGGAAGC ((((((....)))..))) | -16.3 kcal/mol | 53.2 °C
87 | GTCGCACGAAAGTGGAC (((.(((....)))))) | -18.8 kcal/mol | 49.9 °C
88 | GATAATGGAAACATTATC (((((((....))))))) | -43.9 kcal/mol | 48.4 °C
89 | GGCTCCGAAAGGAATGCC ((((((....)))..))) | -26.9 kcal/mol | 51.3 °C
90 | GCACGCGGAAACGCGCGC ((.((((....)))).)) | -23.5 kcal/mol | 68.5 °C
91 | GTCACGCGAAAGCGCGAC (((.(((....))).))) | -29.6 kcal/mol | 58.9 °C
92 | GCACAAGCGAAAGCTTGC (((..(((....)))))) | -7.33 kcal/mol | 37.8 °C
